The source made the active and inactive calls. The calls are words filed in the database; no cut-off is given here.

These results are taken from ChEMBL document CHEMBL1909503, “Protective effects of luteolin against apoptotic liver damage induced by D-galactosamine/lipopolysaccharide in mice” (2011).

The test system of test [1] is Mus musculus. Put plainly: Hepatoprotective activity in ICR mouse assessed as reduction in GalN/LPS-induced mortality at 200 mg/kg, ip administered 1 hr prior to GalN/LPS challenge measured after 24 hrs of GalN/LPS injection. In kind it is functional, organism-based. Details: dose 200 mg/kg; scale not given: the % may be the effect or the level left. The method in brief: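 Male ICR mice (25–30 g), fasted overnight with water ad libitum. Pretreatment ip, suspended in 10% Tween 80–saline, 1 h before ip GalN (700 mg/kg) plus E. coli 026:B6 LPS (10 μg/kg) in PBS. Survival monitored for 24 h after GalN/LPS; 15 mice per group.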

Test [2] concerns Mus musculus. Put plainly: Hepatoprotective activity in GalN/LPS -stimulated ICR mouse assessed as suppression of cytochrome c level at 200 mg/kg, ip administered 1 hr prior to GalN/LPS challenge measured after 8 hrs of GalN/LPS injection by Western blotting. Details: dose 200 mg/kg. In kind it is functional, organism-based. The method in brief:
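Male ICR mice; compound in 10% Tween 80–saline ip 1 h before ip GalN 700 mg/kg/LPS 10 μg/kg; liver taken 8 h later. Cytosolic fraction prepared by NE-PER extraction. 50 μg cytosolic protein run on 12% SDS-PAGE, blotted to nitrocellulose, blocked with 5% nonfat milk/PBS, probed 1 h at room temperature with monoclonal anti-cytochrome c, β-actin as reference, HRP secondary. 8–10 mice per group.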

Test [3] relates to Mus musculus. Put plainly: Hepatoprotective activity in ip dosed ICR mouse assessed as reduction in GalN/LPS-induced mortality at 200 mg/kg, ip administered 1 hr prior to GalN/LPS challenge measured after 24 hrs of GalN/LPS injection. In kind it is functional, organism-based. On the set-up: dose 200 mg/kg. An outline of the steps: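 15 male ICR mice per group received compound (25–200 mg/kg) in 10% Tween 80–saline ip 1 h before ip GalN 700 mg/kg plus E. coli 026:B6 LPS 10 μg/kg in PBS; survival monitored over 24 h after challenge.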

Test [4] deals with Mus musculus. Put plainly: Hepatoprotective activity in GalN/LPS -stimulated ICR mouse assessed as decrease in caspase-8 activity at 200 mg/kg, ip administered 1 hr prior to GalN/LPS challenge measured after 8 hrs of GalN/LPS injection relative to control. In kind it is functional. Details: scale not given: the % may be the effect or the level left. The settings on record: route intraperitoneal. The method in brief: (§1)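 Liver taken 8 h after GalN (700 mg/kg)/LPS (10 μg/kg) ip, homogenized in 25 mM Tris, 5 mM MgCl2, 1 mM EGTA with protease inhibitors; 40000g supernatant, 10 mM DTT added. 30 μg protein preincubated 15 min at room temperature in HEPES/EDTA/NaCl/Triton/DTT buffer, then 200 μM peptide substrate (DEVD for caspase-3, IETD for caspase-8) at 37 °C; fluorescence (400/490 nm) read at 120 min; expressed as % of control.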

Test [5] deals with Mus musculus. Put plainly: Hepatoprotective activity in GalN/LPS -stimulated ICR mouse assessed as reduction in phosphorylated JNK p-46 expression level at 200 mg/kg, ip administered 1 hr prior to GalN/LPS challenge measured after 3 hrs of GalN/LPS injection by Western blotting. In kind it is functional, organism-based. Details: dose 200 mg/kg. The method in brief:
(§2)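 Male ICR mice (25–30 g), fasted overnight, water ad libitum. Compound suspended in 10% Tween 80–saline, given ip 1 h before ip GalN (700 mg/kg) plus E. coli 026:B6 LPS (10 μg/kg) in PBS. Liver homogenized in lysis buffer; 10 μg protein per lane on 10% SDS-PAGE, semidry transfer to nitrocellulose, blocked in 5% skim milk/TBS. Overnight 4 °C primary antibody; β-actin reference. 8–10 mice per group.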

Test [6] concerns Mus musculus. Put plainly: Hepatoprotective activity in GalN/LPS -stimulated ICR mouse assessed as decrease in serum TNFalpha level at 200 mg/kg, ip administered 1 hr prior to GalN/LPS challenge measured after 1 hr of GalN/LPS injection by ELISA. In kind it is functional. As to conditions: route intraperitoneal. An outline of the steps:
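Male ICR mice dosed ip (10% Tween 80–saline) 1 h before ip GalN 700 mg/kg plus LPS 10 μg/kg. Serum TNF-α quantified 1 h after challenge by mouse ELISA kit following kit instructions. 8–10 mice per group.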
For orientation: ELISA stands for enzyme-linked immunosorbent assay.

Test [7] concerns Mus musculus. Put plainly: Hepatoprotective activity in GalN/LPS-stimulated ICR mouse assessed as decrease in ratio of phosphorylated Bim EL protein expression level at 200 mg/kg, ip administered 1 hr prior to GalN/LPS challenge measured after 3 hrs of GalN/LPS injection by Western blotting. The test is classed as functional, organism-based. On the set-up: dose 200 mg/kg. An outline of the steps:
as §2
For orientation: Immunoblotting shows a protein as a band on a membrane.

Test [8] concerns Mus musculus. Put plainly: Hepatoprotective activity in GalN/LPS -stimulated ICR mouse assessed as decrease in serum alanine amino transferase level at 200 mg/kg, ip administered 1 hr prior to GalN/LPS challenge measured after 8 hrs of GalN/LPS injection. In kind it is functional. The settings on record: route intraperitoneal. The method in brief:
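Fasted male ICR mice given compound ip in 10% Tween 80–saline 1 h before ip GalN (700 mg/kg)/LPS (10 μg/kg) in PBS. Blood sampled 8 h after challenge; serum ALT measured with an automatic analyzer, reported in U/L. 8–10 mice per group.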

In test [9] the test system is Mus musculus. Put plainly: Hepatoprotective activity in GalN/LPS -stimulated ICR mouse assessed as decrease in ratio of phosphorylated BimL protein expression level at 200 mg/kg, ip administered 1 hr prior to GalN/LPS challenge measured after 3 hrs of GalN/LPS injection by Western blotting. The test is classed as functional, organism-based. On the set-up: dose 200 mg/kg. An outline of the steps:
as §2

Test [10] has as its system Mus musculus. Put plainly: Hepatoprotective activity in GalN/LPS -stimulated ICR mouse assessed as reduction in number of apoptotic hepatocytes at 200 mg/kg, ip administered 1 hr prior to GalN/LPS by TUNEL assay. The test is classed as functional, organism-based. Details: dose 200 mg/kg. The settings on record: Hepatocyte. The method in brief: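 Liver sections from male ICR mice pretreated ip 1 h before GalN (700 mg/kg)/LPS (10 μg/kg). Apoptotic hepatocytes detected with an in situ TUNEL kit; TUNEL-positive cells counted microscopically across 200 histological fields.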

Test [11] has as its system Mus musculus. Put plainly: Hepatoprotective activity in GalN/LPS -stimulated ICR mouse assessed as reduction in phosphorylated JNK p-54 expression level at 200 mg/kg, ip administered 1 hr prior to GalN/LPS challenge measured after 3 hrs of GalN/LPS injection by Western blotting. In kind it is functional, organism-based. On the set-up: dose 200 mg/kg. The method in brief: as §2

Test [12] has as its system Mus musculus. Put plainly: Hepatoprotective activity in GalN/LPS -stimulated ICR mouse assessed as decrease in caspase-3 activity at 200 mg/kg, ip administered 1 hr prior to GalN/LPS challenge measured after 8 hrs of GalN/LPS injection relative to control. In kind it is functional. As to conditions: route intraperitoneal. Details: scale not given: the % may be the effect or the level left. The method in brief:
as §1

In test [13] the test system is Mus musculus. Put plainly: Hepatoprotective activity in GalN/LPS -stimulated ICR mouse assessed as decrease in Bax expression level at 200 mg/kg, ip administered 1 hr prior to GalN/LPS challenge measured after 3 hrs of GalN/LPS injection by Western blotting. On the set-up: dose 200 mg/kg. The test is classed as functional, organism-based. The method in brief: as §2

Test [14] has as its system Mus musculus. Put plainly: Hepatoprotective activity in GalN/LPS -stimulated ICR mouse assessed as decrease in Bid expression level at 200 mg/kg, ip administered 1 hr prior to GalN/LPS challenge measured after 3 hrs of GalN/LPS injection by Western blotting. The test is classed as functional, organism-based. Details: dose 200 mg/kg. An outline of the steps: as §2
The test system of test [15] is Mus musculus. Put plainly: Hepatoprotective activity in GalN/LPS -stimulated ICR mouse assessed as suppression of TRADD expression level at 200 mg/kg, ip administered 1 hr prior to GalN/LPS challenge measured after 3 hrs of GalN/LPS injection by Western blotting. In kind it is functional, organism-based. On the set-up: dose 200 mg/kg. An outline of the steps: as §2

On to SILYMARIN, for which, in [1], the Activity came to 13.3%.

In the case of `O=c1cc(-c2ccc(O)c(O)c2)oc2cc(O)cc(O)c12` [LUTEOLIN], the inhibition entry in [2], in test [5], in test [7], in [9], in [11] and in test [13] was “Active” throughout. Moreover, the inhibition result in test [14] and in [15] was “Active” throughout. Besides, the Activity result is “Dose-dependent effect” in test [3]; 176.8% in [4]; 574.2 pg/mL in test [6]; 1059 U/L in test [8]; 251.7% in test [12]. In test [10], the result was Active.
